Reference: ChEMBL document CHEMBL2375329, “A diazen-1-ium-1,2-diolate analog of 7-azabenzobicyclo[2.2.1]heptane: synthesis, nitric oxide and nitroxyl release, in vitro hemodynamic, and anti-hypertensive studies” (Bioorg Med Chem Lett, 2013)

What was measured:
[1] = Induction of HNO release in phosphate buffer saline after 48 hrs by phosphine-trapping based LC-MS assay relative to control; format: physicochemical
In short: (§1)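 Test compound (20 µM final) was incubated in PBS pH 7.4 containing 7.5% DMSO with a phosphine HNO trap (1 mM final) and 4-hydroxybenzophenone internal standard (5.05 µM), in a sealed vial at 37 °C for 2 h or 48 h. The reaction was quenched with H2O2, dried, and redissolved in methanol. HNO-derived amide was quantified by ESI-negative LC-MS against a standard curve. % is of a theoretical 1 mol HNO/mol, mean of triplicates.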

[2] = Induction of HNO release in phosphate buffer saline after 2 hrs by phosphine-trapping based LC-MS assay relative to control; format: physicochemical; in short: as §1
[3] = Induction of nitric oxide release in phosphate buffer solution after 1.5 hrs by Griess method relative to control; format: physicochemical
In short: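 Test compound at 5.0×10^-2 mM was incubated in phosphate buffer pH 7.4 at 37 °C for 1.5 h. NO was estimated indirectly as nitrite by the Griess reaction. % nitrite is based on a theoretical maximum of 2 mol NO/mol compound, mean of n = 3.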

[4] = Induction of nitric oxide release in phosphate buffer solution after 2 to 4 hrs by Griess method relative to control; format: physicochemical
In short: (§2)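 Test compound at 5.0 × 10^-2 mM in PBS pH 7.4 at 37 °C for 2 or 4 h. Nitrite formed from NO was quantified by the Griess reaction and expressed as % of a theoretical maximum of 2 mol NO/mol compound; mean of n = 3.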

Mus musculus [5] = assay: Effect on cardiac hemodynamic parameter in C57 black mouse assessed as heart rate at 13.7 to 60.345 umol/kg, po after 3 hrs (reference value: 439 +/- 73 bpm); format: functional
Mus musculus [6] = assay: Antihypertensive activity in C57 black mouse assessed as mean blood pressure at 13.7 to 60.345 umol/kg, po after 6 hrs (reference value: 105.7 +/- 9.3 mmHg); format: functional
Mus musculus [7] = assay: Antihypertensive activity in C57 black mouse assessed as diastolic blood pressure at 13.7 to 60.345 umol/kg, po after 6 hrs (reference value: 85.3 +/- 11.5 mmHg); format: functional, Artery
Mus musculus [8] = assay: Antihypertensive activity in C57 black mouse assessed as systolic blood pressure at 13.7 to 60.345 umol/kg, po after 6 hrs (reference value: 126.2 +/- 7.2 mmHg); format: functional, Artery
Mus musculus [9] = assay: Effect on cardiac hemodynamic parameter in C57 black mouse assessed as heart rate at 13.7 to 60.345 umol/kg, po after 3 hrs (reference value: 448 +/- 72 bpm); format: functional
Mus musculus [10] = assay: Antihypertensive activity in C57 black mouse assessed as mean blood pressure at 13.7 to 60.345 umol/kg, po after 3 hrs (reference value: 97.5 +/- 8.7 mmHg); format: functional
Mus musculus [11] = assay: Antihypertensive activity in C57 black mouse assessed as diastolic blood pressure at 13.7 to 60.345 umol/kg, po after 3 hrs (reference value: 77.2 +/- 11.3 mmHg); format: functional, Artery
Mus musculus [12] = assay: Antihypertensive activity in C57 black mouse assessed as systolic blood pressure at 13.7 to 60.345 umol/kg, po after 3 hrs (reference value: 118.3 +/- 6.1 mmHg); format: functional, Artery
Mus musculus [13] = assay: Effect on cardiac hemodynamic parameter in C57 black mouse assessed as heart rate at 13.7 to 60.345 umol/kg, po after 1 hr (reference value: 449 +/- 40 bpm); format: functional
Mus musculus [14] = assay: Antihypertensive activity in C57 black mouse assessed as mean blood pressure at 13.7 to 60.345 umol/kg, po after 1 hr (reference value: 106 +/- 11 mmHg); format: functional
Mus musculus [15] = assay: Antihypertensive activity in C57 black mouse assessed as diastolic blood pressure at 13.7 to 60.345 umol/kg, po after 1 hr (reference value: 85.5 +/- 12.6 mmHg); format: functional, Artery
Mus musculus [16] = assay: Antihypertensive activity in C57 black mouse assessed as systolic blood pressure at 13.7 to 60.345 umol/kg, po after 1 hr (reference value: 126.5 +/- 9.4 mmHg); format: functional, Artery
Heart [17] = assay: Ionotropic activity in C57BL/6 mouse heart assessed as coronary flow rate at 100 uM after 20 mins by hemodynamic analysis (reference value: 2.62 +/- 0.1 ml/min); format: functional
In short: (§3)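 Isolated C57BL/6 mouse hearts perfused retrogradely (Langendorff) at constant pressure (90 cm H2O) with 95% O2/5% CO2-aerated Krebs-Henseleit buffer at 37 °C. After 20 min stabilization, hearts were perfused with compound at 10 or 100 µM for 20 min. Measured: heart rate, rates of contraction and relaxation, LVDP and coronary flow. Comparison to baseline; mean ± SEM, n = 4.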

Heart [18] = assay: Ionotropic activity in C57BL/6 mouse heart assessed as increase in coronary flow rate at 10 uM after 20 mins by hemodynamic analysis relative to control; format: functional; in short: as §3
Heart [19] = assay: Ionotropic activity in C57BL/6 mouse heart assessed as heart rate at 100 uM after 20 mins by hemodynamic analysis (reference value: 342 +/- 11 bpm); format: functional; in short: as §3
Heart [20] = assay: Ionotropic activity in C57BL/6 mouse heart assessed as decrease in heart rate at 10 uM after 20 mins by hemodynamic analysis relative to control; format: functional; set-up: scale not given: the % may be the effect or the level left; in short: as §3
Heart [21] = assay: Ionotropic activity in C57BL/6 mouse heart assessed as rate of relaxation at 100 uM after 20 mins by hemodynamic analysis (reference value: -3318 +/- 161 cmH2O/ms); format: functional; in short: as §3
Heart [22] = assay: Ionotropic activity in C57BL/6 mouse heart assessed as increase in rate of relaxation at 10 uM after 20 mins by hemodynamic analysis relative to control; format: functional; set-up: scale not given: the % may be the effect or the level left; in short: as §3
Heart [23] = assay: Ionotropic activity in C57BL/6 mouse heart assessed as rate of contraction at 100 uM after 20 mins by hemodynamic analysis (reference value: 4178 +/- 141 cmH2O/ms); format: functional; in short: as §3
Heart [24] = assay: Ionotropic activity in C57BL/6 mouse heart assessed as increase in rate of contraction at 10 uM after 20 mins by hemodynamic analysis relative to control; format: functional; in short: as §3
Heart [25] = assay: Positive ionotropic activity in C57BL/6 mouse heart assessed as left ventricular developing pressure at 100 uM after 20 mins by hemodynamic analysis (reference value: 169 +/- 2 cmH2O); format: functional; in short: as §3
Heart [26] = assay: Positive ionotropic activity in C57BL/6 mouse heart assessed as increase in left ventricular developing pressure at 10 uM after 20 mins by hemodynamic analysis relative to control; format: functional; in short: as §3
[27] = Induction of nitric oxide release in phosphate buffer solution after 4 hrs by Griess method relative to control; format: physicochemical; in short: as §2
[28] = Induction of nitric oxide release in phosphate buffer solution after 2 hrs by Griess method relative to control; format: physicochemical; in short: as §2
[29] = Ratio of IPA/No half life to compound half life in phosphate buffered saline at pH 7.4; format: physicochemical; conditions: buffer
[30] = Half life of the compound in phosphate buffered saline at 300 uM after 24 hrs at pH 7.4 by diazeniumdiolate chromophore-based UV-Vis spectrophotometric analysis; format: physicochemical
In short: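 Compound at 300 µM final (added from 6 mM DMSO stock; 5% DMSO final) in pH 7.4 phosphate buffer, stirred at 37 °C for 0-24 h. Spectra scanned at 200-400 nm over time. Decay of the diazeniumdiolate absorbance at 259 nm was fitted as first order by linear regression of ln(At − A∞) versus time, and t1/2 = ln2/k.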

[31] = Induction of HNO release in phosphate buffer saline after 2 to 4 hrs by phosphine-trapping based LC-MS assay relative to control; format: physicochemical
In short: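 HNO trapping assay. Test compound at 20 µM with phosphine trap at 1 mM and 4-hydroxybenzophenone internal standard at 5.05 µM, in PBS pH 7.4 containing 7.5% DMSO, sealed, 37 °C. Quenched with H2O2, then dried and redissolved in methanol. HNO-derived amide quantified by ESI-negative LC-MS against a standard curve (0.2-10 µg/mL). Result is % of 1 mol HNO/mol compound; mean of triplicates.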

For `CC(C)N[N+]([O-])=N[O-].[Na+]`, the Activity [1] was 5.1%, the Activity [2] was 5.4% and the Activity [3] was 62%.

`CN(N=O)c1ccc(C#N)cc1` showed an Activity [4] of 100%.

`[Na+].[O-]/N=[N+](/[O-])N1C2CCC1c1ccccc12` showed an Activity (Mus musculus [5]) of 466 bpm, an Activity (Mus musculus [6]) of 101.1 mmHg and an Activity (Mus musculus [7]) of 87.2 mmHg. It also gave an Activity (Mus musculus [8]) of 128.9 mmHg, an Activity (Mus musculus [9]) of 554 bpm and an Activity (Mus musculus [10]) of 85.8 mmHg. The Activity (Mus musculus [11]) was 75.4 mmHg, the Activity (Mus musculus [12]) was 106.5 mmHg and the Activity (Mus musculus [13]) was 605 bpm. It also gave an Activity (Mus musculus [14]) of 82.3 mmHg, an Activity (Mus musculus [15]) of 70.6 mmHg and an Activity (Mus musculus [16]) of 105.5 mmHg. It also gave an Activity (Heart [17]) of 3.92 mL/min, an Activity (Heart [18]) of 53% and an Activity (Heart [19]) of 307 bpm. It also gave an Activity (Heart [20]) of 22%, an Activity (Heart [21]) of -3945 cmH2O/ms and an Activity (Heart [22]) of 9%. For the same molecule, the Activity (Heart [23]) was 5547 cmH2O/ms, the Activity (Heart [24]) was 30% and the Activity (Heart [25]) was 213 cmH2O. For the same molecule, the Activity (Heart [26]) was 24%, the Activity [1] was 20.2% and the Activity [2] was 22.3%. For the same molecule, the Activity [27] was 21.5%, the Activity [28] was 19% and the Ratio [29] was 7.7. For the same molecule, the half-life at 300 µM [30] was 17.8 min.

In the case of `CN(c1ccc(C#N)cc1)N(O)N=O`, the Activity [31] is reported as 100% and the half-life at 300 µM [30] is reported as 11 min.

Molecule `[Na+].[Na+].[O-][N+]([O-])=NO` [ANGELI'S SALT] has an Activity [1] of 85.7%, an Activity [2] of 85.9% and an Activity [27] of 20.8%. The Activity [28] was 21.3%.
